Published values of several laboratories.
Protocols differ between the studies behind these lines.
Target: Vascular endothelial growth factor receptor 2 (KDR, Homo sapiens, UniProt P35968)

C#Cc1n[nH]c2c(-c3cn([C@@H](C)c4ccccc4)c(=O)[nH]c3=O)cc(F)cc12  inhibition (enzyme activity, inhibitor; 0.1 µM): 5.3%
COc1ccc2c(c1)/C(=C/c1cnc[nH]1)C(=O)N2  remaining signal (cell-free assay; 0.5 µM): 78.7%
Cn1cc(-c2cc(F)cc(N3CCn4c(cc5c4CCCC5)C3=O)c2CO)cc(Nc2ccc(N3CCN(C4COC4)CC3)cn2)c1=O  inhibition (enzyme activity, inhibitor; 0.1 µM): 12%
COc1ncccc1-c1cnn2ccc(N3CCN(C(=O)OC(C)C)CC3)nc12  remaining binding (binding, competition with immobilised ligand; 1 µM): 100%
Nc1ncc(-c2nc(N3CCOCC3)nc(N3CCOCC3)n2)c(C(F)F)n1  remaining binding (cell-free assay, competition with immobilised ligand; 10 µM): 41%
Cc1nn(C)cc1-c1nc2c(N3CCN(Cc4ccc(Cl)cc4)CC3)c(Cl)cnc2[nH]1  remaining binding (binding, competition with immobilised ligand; 1 µM): 12%
O=c1[nH]c2ccccc2n1C1CCN(Cc2ccc(-c3[nH]c4cc5ncnc5cc4nc3-c3ccccc3)cc2)CC1  remaining signal (cell-free assay; 0.5 µM): 90.9%
Cn1cncc1[C@](O)(COc1ccc(C#N)cc1-c1ccc(OC(F)(F)F)cc1)c1ccc(C#N)cc1  remaining binding (cell-free assay, competition with immobilised ligand; 1 µM): 96%
C#Cc1n[nH]c2c(-c3cn([C@@H](C)c4ccccn4)c(=O)[nH]c3=O)cc(F)cc12  inhibition (enzyme activity, inhibitor; 0.1 µM): 6.6%
COCc1c(-c2cc3cc(C)cc(OC)c3s2)c2c(N)ncnn2c1CN1CCNC(=O)C1  inhibition (cell-free assay, competition with immobilised ligand; 1 µM): 81%
